{"source": "ChEMBL document CHEMBL1136049", "about": "“Synthesis of syn- and anti-1-amino-3-[18F]fluoromethyl-cyclobutane-1-carboxylic acid (FMACBC), potential PET ligands for tumor detection” (J Med Chem, 2002)", "key": {"Rattus norvegicus [1]": {"species": "Rattus norvegicus", "experiment": "Radioactivity distribution in muscle of normal fischer rat after injection of syn-[18F]-FMACBC after 120 min.", "format": "ADME, organism-based, Muscle tissue", "details": "in vivo, 2 h", "summary_of_the_method": "(§1)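 Normal male Fischer 344 rats (200–250 g) were anesthetised with ketamine:xylazine i.m. and given about 85 μCi tracer in 0.3 mL sterile water via a tail vein catheter. Groups of four were killed at 5, 30, 60 and 120 min. Selected tissues were weighed and gamma counted with dose standards, decay-corrected, and expressed as mean %ID/g.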"}, "Rattus norvegicus [2]": {"species": "Rattus norvegicus", "experiment": "Radioactivity distribution in liver of normal fischer rat after injection of anti-[18F]FMACBC after 60 min.", "format": "ADME, organism-based", "details": "in vivo, 1 h", "summary_of_the_method": "(§2)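 Male Fischer 344 rats (200–250 g), normal, fed ad libitum, given ~85 μCi of 18F tracer in 0.3 mL sterile water IV through a tail vein catheter. Anesthesia was ketamine:xylazine IM. Groups of four were killed at 5, 30, 60 and 120 min. Tissues were weighed and gamma-counted against dose standards, decay-corrected, and expressed as mean % injected dose per gram.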"}, "Rattus norvegicus [3]": {"species": "Rattus norvegicus", "experiment": "Radioactivity distribution in heart of tumor-bearing fischer rat after injection of syn-[18F]-FMACBC after 5 min", "format": "ADME, organism-based", "details": "in vivo", "summary_of_the_method": "(§3)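 Male Fischer 344 rats carrying intracranial rat 9L gliosarcoma, made by stereotaxic injection of 4 × 10^4 cells 17–19 days before. Awake restrained rats received ~35 μCi of 18F tracer in 0.3 mL sterile water IV by tail vein and were killed at 5, 60 or 120 min, n = 3–5. Tissues were weighed, gamma-counted, decay-corrected and expressed as % injected dose per gram.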"}, "Rattus norvegicus [4]": {"species": "Rattus norvegicus", "experiment": "Radioactivity distribution in heart of tumor-bearing fischer rat after injection of anti-[18F]FMACBC after 60 min", "format": "ADME, organism-based", "details": "in vivo, 1 h", "summary_of_the_method": "as §3"}, "Rattus norvegicus [5]": {"species": "Rattus norvegicus", "experiment": "Radioactivity distribution in bone of tumor-bearing fischer rat after injection of syn-[18F]-FMACBC after 120 min", "format": "ADME, organism-based, Bone element", "details": "in vivo, 2 h", "summary_of_the_method": "as §3"}, "Rattus norvegicus [6]": {"species": "Rattus norvegicus", "experiment": "Radioactivity distribution in kidney of tumor-bearing fischer rat after injection of anti-[18F]FMACBC after 5 min", "format": "ADME, organism-based", "details": "in vivo", "summary_of_the_method": "as §3"}, "Rattus norvegicus [7]": {"species": "Rattus norvegicus", "experiment": "Radioactivity distribution in liver of normal fischer rat after injection of syn-[18F]-FMACBC after 30 min.", "format": "ADME, organism-based", "details": "in vivo, 0.5 h", "summary_of_the_method": "as §2"}, "Rattus norvegicus [8]": {"species": "Rattus norvegicus", "experiment": "Radioactivity distribution in muscle of normal fischer rat after injection of syn-[18F]-FMACBC after 5 min.", "format": "ADME, organism-based, Muscle tissue", "details": "in vivo", "summary_of_the_method": "as §1"}, "Rattus norvegicus [9]": {"species": "Rattus norvegicus", "experiment": "Radioactivity distribution in muscle of tumor-bearing fischer rat after injection of anti-[18F]FMACBC after 5 min", "format": "ADME, organism-based, Muscle tissue", "details": "in vivo", "summary_of_the_method": "(§4)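 Male Fischer 344 rats with intracranial 9L gliosarcoma (4 × 10^4 cells stereotaxically implanted; used 17–19 days after implantation). About 35 μCi tracer in 0.3 mL sterile water was given by tail vein to awake, restrained rats. Rats were killed at 5, 60 or 120 min. Tissues, tumor and contralateral brain were weighed and gamma counted, decay-corrected, and expressed as %ID/g; n = 3–5 per time point.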"}, "Rattus norvegicus [10]": {"species": "Rattus norvegicus", "experiment": "Radioactivity distribution in bone of normal fischer rat after injection of anti-[18F]FMACBC after 5 min.", "format": "ADME, organism-based, Bone element", "details": "in vivo", "summary_of_the_method": "as §2"}, "Rattus norvegicus [11]": {"species": "Rattus norvegicus", "experiment": "Radioactivity distribution in muscle of normal fischer rat after injection of syn-[18F]-FMACBC after 30 min.", "format": "ADME, organism-based, Muscle tissue", "details": "in vivo, 0.5 h", "summary_of_the_method": "as §1"}, "Rattus norvegicus [12]": {"species": "Rattus norvegicus", "experiment": "Radioactivity distribution in blood of normal fischer rat after injection of anti-[18F]FMACBC after 60 min.", "format": "ADME, organism-based", "details": "in vivo, 1 h", "summary_of_the_method": "as §2"}, "Rattus norvegicus [13]": {"species": "Rattus norvegicus", "experiment": "Radioactivity distribution in testis of tumor-bearing fischer rat after injection of anti-[18F]FMACBC after 120 min", "format": "ADME, organism-based", "details": "in vivo, 2 h", "summary_of_the_method": "as §4"}, "Rattus norvegicus [14]": {"species": "Rattus norvegicus", "experiment": "Radioactivity distribution in tumor of tumor-bearing fischer rat after injection of anti-[18F]FMACBC after 60 min", "format": "ADME, organism-based", "details": "in vivo, 1 h", "summary_of_the_method": "as §4"}, "Rattus norvegicus [15]": {"species": "Rattus norvegicus", "experiment": "Radioactivity distribution in blood of normal fischer rat after injection of syn-[18F]-FMACBC after 30 min.", "format": "ADME, organism-based", "details": "in vivo, 0.5 h", "summary_of_the_method": "as §2"}, "Rattus norvegicus [16]": {"species": "Rattus norvegicus", "experiment": "Radioactivity distribution in pancreas of tumor-bearing fischer rat after injection of syn-[18F]-FMACBC after 60 min", "format": "ADME, organism-based", "details": "in vivo, 1 h", "summary_of_the_method": "as §4"}, "Rattus norvegicus [17]": {"species": "Rattus norvegicus", "experiment": "Radioactivity distribution in lung of tumor-bearing fischer rat after injection of anti-[18F]FMACBC after 60 min", "format": "ADME, organism-based", "details": "in vivo, 1 h", "summary_of_the_method": "as §4"}, "Rattus norvegicus [18]": {"species": "Rattus norvegicus", "experiment": "Radioactivity distribution in lungs of normal fischer rat after injection of syn-[18F]-FMACBC after 5 min.", "format": "ADME, organism-based, Lung", "details": "in vivo", "summary_of_the_method": "as §1"}}, "data": [{"compound": "N[C@]1(C(=O)O)C[C@@H](CF)C1", "values": [{"measurement": "ID/g", "setting": "Rattus norvegicus [1]", "value": 0.6, "unit": "%"}, {"measurement": "ID/g", "setting": "Rattus norvegicus [2]", "value": 0.47, "unit": "%"}, {"measurement": "ID/g", "setting": "Rattus norvegicus [3]", "value": 0.52, "unit": "%"}, {"measurement": "ID/g", "setting": "Rattus norvegicus [4]", "value": 0.63, "unit": "%"}, {"measurement": "ID/g", "setting": "Rattus norvegicus [5]", "value": 0.13, "unit": "%"}, {"measurement": "ID/g", "setting": "Rattus norvegicus [6]", "value": 0.96, "unit": "%"}, {"measurement": "ID/g", "setting": "Rattus norvegicus [7]", "value": 0.37, "unit": "%"}, {"measurement": "ID/g", "setting": "Rattus norvegicus [8]", "value": 0.46, "unit": "%"}, {"measurement": "ID/g", "setting": "Rattus norvegicus [9]", "value": 0.57, "unit": "%"}, {"measurement": "ID/g", "setting": "Rattus norvegicus [10]", "value": 0.52, "unit": "%"}, {"measurement": "ID/g", "setting": "Rattus norvegicus [11]", "value": 0.58, "unit": "%"}, {"measurement": "ID/g", "setting": "Rattus norvegicus [12]", "value": 0.33, "unit": "%"}, {"measurement": "ID/g", "setting": "Rattus norvegicus [13]", "value": 0.23, "unit": "%"}, {"measurement": "ID/g", "setting": "Rattus norvegicus [14]", "value": 2.5, "unit": "%"}, {"measurement": "ID/g", "setting": "Rattus norvegicus [15]", "value": 0.33, "unit": "%"}, {"measurement": "ID/g", "setting": "Rattus norvegicus [16]", "value": 2.08, "unit": "%"}, {"measurement": "ID/g", "setting": "Rattus norvegicus [17]", "value": 0.38, "unit": "%"}, {"measurement": "ID/g", "setting": "Rattus norvegicus [18]", "value": 0.75, "unit": "%"}]}]}
